# From ChEMBL document CHEMBL1158351, “Studies on chemical structure modification and biology of a natural product, gambogic acid (I): Synthesis and biological evaluation of oxidized analogues of gambogic acid” (Eur J Med Chem, 2009)
# Activity calls are given as the source filed them. The rule behind the calls is not given here.
# Assays:
# [1] = tested on: BGC-823; test: Cytotoxicity against human BGC823 cells after 48 hrs by MTT assay; type: functional, cell-based; conditions: BGC-823, 48 h
# Summary of the method: (§1)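 Cells in RPMI-1640 with 10% heat-inactivated calf serum, penicillin/streptomycin, 5% CO2, 37 °C. Seeded at 5×10³ per well and exposed to six concentrations of 0.01–1000 for 48 h. Then 0.5% MTT for 4 h at 37 °C, formazan dissolved in DMSO, absorbance read at 570 nm. Inhibition calculated as (1 − treated/control absorbance)×100. IC50 is the concentration giving 50% inhibition; mean ± SD of three observations.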
# [2] = tested on: A549; test: Cytotoxicity against human A549 cells after 48 hrs by MTT assay; type: functional, cell-based; conditions: A549, 48 h; summary of the method: as §1
# [3] = tested on: Bel-7402; test: Cytotoxicity against human Bel7402 cells after 48 hrs by MTT assay; type: functional, cell-based; conditions: Bel-7402, 48 h; summary of the method: as §1
# [4] = tested on: HT-29; test: Cytotoxicity against human HT-29 cells after 48 hrs by MTT assay; type: functional, cell-based; conditions: HT-29, 48 h; summary of the method: as §1
# [5] = tested on: SK-OV-3; test: Cytotoxicity against human SKOV3 cells after 48 hrs by MTT assay; type: functional, cell-based; conditions: SK-OV-3, 48 h; summary of the method: as §1
# [6] = tested on: HepG2; test: Induction of apoptosis in human HepG2 cells assessed late apoptotic cells at 1 uM after 20 hrs using FITC-conjugated annexin V and propidium iodide staining by FACS analysis; type: functional
# Summary of the method: (§2)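 HepG2 cells in flasks treated for 20 h, then 1×10⁶ cells harvested, washed and resuspended in PBS. Stained with FITC-Annexin V and PI kit per kit instructions and analysed by flow cytometry. Quadrants: Annexin−/PI− viable, Annexin+/PI− early apoptotic, upper right necrotic/late apoptotic.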
# [7] = tested on: HepG2; test: Induction of apoptosis in human HepG2 cells assessed as ratio of Bcl-2 to Bax protein expression at 1 uM after 20 hrs by SDS-PAGE; type: functional
# Summary of the method: (§3)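 HepG2 cells treated for 20 h, then lysed in Tris-Cl pH 6.8 buffer with 4% SDS, 20% glycerol, 200 mM β-mercaptoethanol, PMSF and aprotinin. Protein measured by Bradford at 595 nm and resolved on 10% SDS-PAGE, then transferred to PVDF membrane. Probed overnight at 4 °C with anti-Bcl-2, anti-Bax and anti-actin primaries, then 1 h with IRDye800 secondaries. Bcl-2/Bax ratio derived from band quantitation.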
# [8] = tested on: HepG2; test: Induction of early apoptosis in human HepG2 cells assessed as presence of congregated chromatin and nucleolus pyknosis at 1 uM after 18 hrs using AOEB staining by fluorescence microscopy; type: functional, cell-based
# Summary of the method: (§4)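 HepG2 cells treated for 18 h, fixed in 4% paraformaldehyde for 20 min, and permeabilized in 0.1% Triton for 20 min. Stained with acridine orange/ethidium bromide in PBS for 5 min. Viewed by fluorescence microscopy at 490 nm excitation. Green AO with condensed chromatin scored as early apoptotic; uniform red EB scored as dead.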
# [9] = tested on: HepG2; test: Induction of apoptosis in human HepG2 cells assessed viable cells at 1 uM after 20 hrs using FITC-conjugated annexin V and propidium iodide staining by FACS analysis; type: functional; summary of the method: as §2
# [10] = tested on: HepG2; test: Induction of apoptosis in human HepG2 cells assessed as morphological changes at 3 uM after 20 hrs using DAPI staining by fluorescence microscopy; type: functional, cell-based
# Summary of the method: (§5)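 Mid-log HepG2 cultures in RPMI-1640 treated for 20 h, then morphology checked by inverted light microscopy. Floating and attached cells collected with EDTA/trypsin, fixed in ice-cold 4% paraformaldehyde for 20 min, and permeabilized with 0.3% Triton X-100. Stained with DAPI and viewed by fluorescence microscopy at 340 nm excitation.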
# [11] = tested on: HepG2; test: Induction of apoptosis in human HepG2 cells assessed nonviable necrotic cells at 6 uM after 20 hrs using FITC-conjugated annexin V and propidium iodide staining by FACS analysis; type: functional; summary of the method: as §2
# [12] = tested on: HepG2; test: Induction of apoptosis in human HepG2 cells assessed as decrease in Bcl-2 protein expression at 6 uM after 20 hrs by SDS-PAGE; type: functional, cell-based; summary of the method: as §3
# [13] = tested on: HepG2; test: Induction of apoptosis in human HepG2 cells assessed as morphological changes at 1 uM after 20 hrs using DAPI staining by fluorescence microscopy; type: functional, cell-based; summary of the method: as §5
# [14] = tested on: HepG2; test: Induction of apoptosis in human HepG2 cells assessed nonviable necrotic cells at 2 uM after 20 hrs using FITC-conjugated annexin V and propidium iodide staining by FACS analysis; type: functional; summary of the method: as §2
# [15] = tested on: HepG2; test: Induction of apoptosis in human HepG2 cells assessed as decrease in Bcl-2 protein expression at 2 uM after 20 hrs by SDS-PAGE; type: functional, cell-based; summary of the method: as §3
# [16] = tested on: HepG2; test: Induction of apoptosis in human HepG2 cells assessed early apoptotic cells at 2 uM after 20 hrs using FITC-conjugated annexin V and propidium iodide staining by FACS analysis; type: functional; summary of the method: as §2
# [17] = tested on: HepG2; test: Induction of apoptosis in human HepG2 cells assessed viable cells at 6 uM after 20 hrs using FITC-conjugated annexin V and propidium iodide staining by FACS analysis; type: functional; summary of the method: as §2
# [18] = tested on: HepG2; test: Induction of early apoptosis in human HepG2 cells assessed as presence of congregated chromatin and nucleolus pyknosis at 2 uM after 18 hrs using AOEB staining by fluorescence microscopy; type: functional, cell-based; summary of the method: as §4
# [19] = tested on: HepG2; test: Induction of apoptosis in human HepG2 cells assessed late apoptotic cells at 2 uM after 20 hrs using FITC-conjugated annexin V and propidium iodide staining by FACS analysis; type: functional; summary of the method: as §2
# [20] = tested on: HepG2; test: Induction of apoptosis in human HepG2 cells assessed viable cells at 2 uM after 20 hrs using FITC-conjugated annexin V and propidium iodide staining by FACS analysis; type: functional; summary of the method: as §2
# [21] = tested on: HepG2; test: Induction of apoptosis in human HepG2 cells assessed early apoptotic cells at 6 uM after 20 hrs using FITC-conjugated annexin V and propidium iodide staining by FACS analysis; type: functional; summary of the method: as §2
# [22] = tested on: HepG2; test: Induction of apoptosis in human HepG2 cells assessed as inhibition of cell viability after 24 hrs by MTT assay; type: functional, cell-based
# Summary of the method: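 Medium then removed and MTT added; after 4 h the supernatant was discarded and DMSO added. Absorbance read at 570 nm. Mean ± SD, n = 3; IC50 calculated from the concentration–response.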
# [23] = tested on: HepG2; test: Induction of apoptosis in human HepG2 cells assessed as morphological changes at 2 uM after 20 hrs using DAPI staining by fluorescence microscopy; type: functional, cell-based; summary of the method: as §5
# [24] = tested on: HepG2; test: Induction of early apoptosis in human HepG2 cells assessed as presence of congregated chromatin and nucleolus pyknosis at 3 uM after 18 hrs using AOEB staining by fluorescence microscopy; type: functional, cell-based; summary of the method: as §4
# [25] = tested on: HepG2; test: Induction of apoptosis in human HepG2 cells assessed as decrease in Bcl-2 protein expression at 1 uM after 20 hrs by SDS-PAGE; type: functional, cell-based; summary of the method: as §3
# [26] = tested on: HepG2; test: Induction of apoptosis in human HepG2 cells assessed nonviable necrotic cells at 1 uM after 20 hrs using FITC-conjugated annexin V and propidium iodide staining by FACS analysis; type: functional; summary of the method: as §2
# [27] = tested on: HepG2; test: Induction of apoptosis in human HepG2 cells assessed late apoptotic cells at 6 uM after 20 hrs using FITC-conjugated annexin V and propidium iodide staining by FACS analysis; type: functional; summary of the method: as §2
# [28] = tested on: HepG2; test: Induction of apoptosis in human HepG2 cells assessed as ratio of Bcl-2 to Bax protein expression at 2 uM after 20 hrs by SDS-PAGE; type: functional; summary of the method: as §3
# [29] = tested on: HepG2; test: Induction of apoptosis in human HepG2 cells assessed as ratio of Bcl-2 to Bax protein expression at 6 uM after 20 hrs by SDS-PAGE; type: functional; summary of the method: as §3
# [30] = tested on: HepG2; test: Induction of apoptosis in human HepG2 cells assessed early apoptotic cells at 1 uM after 20 hrs using FITC-conjugated annexin V and propidium iodide staining by FACS analysis; type: functional; summary of the method: as §2
smiles,measurement,setting,value
C/C(=C/C[C@@]12OC(C)(C)[C@@H]3C[C@@H](C=C4C(=O)c5c(O)c6c(c(C/C=C(\C)CO)c5O[C@]431)O[C@](C)(CC/C=C(\C)C=O)C=C6)C2=O)C(=O)O,IC50,[1],6.75 µM
same,IC50,[2],20.5 µM
same,IC50,[3],15 µM
same,IC50,[4],2.08 µM
same,IC50,[5],1.84 µM
COC(=O)/C(C)=C\C[C@@]12OC(C)(C)[C@@H]3C[C@@H](C=C4C(=O)c5c(OC)c6c(c(CC=C(C)C)c5O[C@]431)O[C@](C)(CC/C=C(\C)COC(C)=O)C=C6)C2=O,IC50,[1],1.42 µM
same,IC50,[2],5.25 µM
same,IC50,[3],3.6 µM
same,IC50,[4],2.41 µM
same,IC50,[5],15.8 µM
CC(C)=CCC[C@]1(C)C=Cc2c(O)c3c(c(CC=C(C)C)c2O1)O[C@]12[C@H]4C[C@H](C(=O)[C@]1(C/C=C(/C)C(=O)O)OC4(C)C)C(O)C2(O)C3=O (stereo partly specified),IC50,[1],29.9 µM
same,IC50,[2],74.2 µM
same,IC50,[3],33.1 µM
same,IC50,[4],34.7 µM
same,IC50,[5],6 µM
COC(=O)/C(C)=C\C[C@@]12OC(C)(C)[C@@H]3C[C@@H](C=C4C(=O)c5c(OC)c6c(c(CC=C(C)C)c5O[C@]431)O[C@](C)(CC[C@H](O)C(C)(C)O)C=C6)C2=O,IC50,[1],3.46 µM
same,IC50,[2],5.86 µM
same,IC50,[3],3.65 µM
same,IC50,[4],3.75 µM
same,IC50,[5],3.23 µM
CC(C)=CCC[C@]1(C)C=Cc2c(O)c3c(c(CC=C(C)C)c2O1)O[C@]12C(=C[C@@H]4C[C@H]1C(C)(C)O[C@@]2(C/C=C(/C)C(=O)O)C4=O)C3=O [GAMBOGIC ACID],IC50,[1],4.51 µM
same,IC50,[2],5.81 µM
same,IC50,[3],3.31 µM
same,IC50,[4],5.61 µM
same,IC50,[5],3.06 µM
COC(=O)/C(C)=C\C[C@@]12OC(C)(C)[C@@H]3C[C@@H](C=C4C(=O)c5c(OC)c6c(c(CC7OC7(C)C)c5O[C@]431)O[C@](C)(CCC1OC1(C)C)C=C6)C2=O (stereo partly specified),IC50,[1],3.21 µM
same,IC50,[2],3.61 µM
same,IC50,[3],1.66 µM
same,IC50,[4],1.86 µM
same,IC50,[5],1.8 µM
COC(=O)/C(C)=C\C[C@@]12OC(C)(C)[C@@H]3C[C@@H](C=C4C(=O)c5c(OC)c6c(c(CC=C(C)C)c5O[C@]431)O[C@](C)(CC/C=C(\C)CO)C=C6)C2=O,Activity,[6],3.5%
same,Ratio,[7],0.476
same,Activity,[8],Active
same,Activity,[9],92.3%
same,Activity,[10],Active
same,Activity,[11],0.9%
same,Activity,[12],Active
same,Activity,[13],Active
same,Activity,[14],0.2%
same,Activity,[15],Active
same,Activity,[16],5%
same,IC50,[1],0.84 µM
same,Activity,[17],72.7%
same,IC50,[2],4.38 µM
same,IC50,[3],0.96 µM
same,Activity,[18],Active
same,Activity,[19],2.5%
same,Activity,[20],92.3%
same,Activity,[21],12.9%
same,IC50,[4],0.89 µM
same,Activity,[22],Dose-dependent effect
same,IC50,"[22]; HepG2, 24 h",2.35 µM
same,Activity,[23],Active
same,IC50,[5],1.28 µM
same,Activity,[24],Active
same,Activity,[25],Active
same,Activity,[26],0.2%
same,Activity,[27],13.5%
same,Ratio,[28],0.478
same,Ratio,[29],0.251
same,Activity,[30],4%
COC(=O)/C(C)=C\C[C@@]12OC(C)(C)[C@@H]3C[C@@H](C=C4C(=O)c5c(OC)c6c(c(CC=C(C)C)c5O[C@]431)O[C@](C)(CCC1OC1(C)C)C=C6)C2=O (stereo partly specified),IC50,[1],0.75 µM
same,IC50,[2],1.48 µM
same,IC50,[3],1.4 µM
same,IC50,[4],2.19 µM
same,IC50,[5],0.64 µM
CC(C)=CCC[C@]1(C)C=Cc2c(O)c3c(c(C/C=C(\C)CO)c2O1)O[C@]12C(=C[C@@H]4C[C@H]1C(C)(C)O[C@@]2(C/C=C(/C)C(=O)O)C4=O)C3=O,IC50,[1],4.89 µM
same,IC50,[2],5.87 µM
same,IC50,[3],4.01 µM
same,IC50,[4],2.66 µM
same,IC50,[5],1.61 µM
COC(=O)/C(C)=C\C[C@@]12OC(C)(C)[C@@H]3C[C@@H](C=C4C(=O)c5c(OC)c6c(c(CC=C(C)C)c5O[C@]431)O[C@](C)(CC[C@@H](O)C(C)(C)O)C=C6)C2=O,IC50,[1],> 100 µM
same,IC50,[2],> 100 µM
same,IC50,[3],> 100 µM
same,IC50,[4],> 100 µM
same,IC50,[5],> 100 µM
C/C(=C/C[C@@]12OC(C)(C)[C@@H]3C[C@@H](C=C4C(=O)c5c(O)c6c(c(CC7OC7(C)C)c5O[C@]431)O[C@](C)(CCC1OC1(C)C)C=C6)C2=O)C(=O)O (stereo partly specified),IC50,[1],4.38 µM
same,IC50,[2],1.56 µM
same,IC50,[3],3.73 µM
same,IC50,[4],2.08 µM
same,IC50,[5],0.76 µM
